The values that follow come from ChEMBL document CHEMBL4184236, “Design, synthesis and biological evaluation of matrine derivatives as potential anticancer agents” (Bioorg Med Chem Lett, 2018).

Holding throughout (assay type): functional, cell-based
The test system of one assay is CNE-2. Kind of assay: Anticancer activity against human CNE2 cells assessed as reduction in cell viability incubated for 48 hrs MTT assay. Conditions: CNE-2, 48 h. The method, boiled down:
(§1)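 MTT assay on human hepatocarcinoma SMMC-7721, lung carcinoma A549 and nasopharyngeal carcinoma CNE2 cells, with matrine as comparator and cisplatin as positive control. IC50 is the concentration that lowers optical density of treated cells by 50% versus untreated cells, given as the mean ± SD of three experiments.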

Another assay concerns A549. The experiment in a line: Anticancer activity against human A549 cells assessed as reduction in cell viability incubated for 48 hrs MTT assay. The conditions noted are these: A549, 48 h. The method, boiled down:
as §1

Another assay concerns SMMC-7721. Kind of assay: Anticancer activity against human SMMC7721 cells assessed as reduction in cell viability incubated for 48 hrs MTT assay. The conditions noted are these: SMMC-7721, 48 h. The method, boiled down: as §1

One may read the IC50 as the concentration that gives 50% inhibition.

Turning to `O=C1/C(=C/c2cn(Cc3cccc(Cl)c3)c3ccccc23)CC[C@@H]2[C@H]3CCCN4CCC[C@@H](CN12)[C@@H]34`, the 50% inhibitory concentration (IC50) worked out at 6.36 µM in the assay with CNE-2, 7.53 µM with A549 and 7.58 µM in the assay on SMMC-7721.
For `COc1cccc(Cn2cccc2/C=C2\CC[C@@H]3[C@H]4CCCN5CCC[C@@H](CN3C2=O)[C@@H]45)c1`, in that order: 7.05 µM, 29.8 µM and 13.4 µM.
As to `O=C1/C(=C/c2cn(Cc3ccc(OCc4ccccc4)cc3)c3ccccc23)CC[C@@H]2[C@H]3CCCN4CCC[C@@H](CN12)[C@@H]34`, the IC50 came out at 11.7 µM in the assay on CNE-2, 12.6 µM in the assay with A549 and 9.76 µM with SMMC-7721.
For the molecule `O=C1/C(=C/c2cn(Cc3ccc(OC(F)(F)F)cc3)c3ccccc23)CC[C@@H]2[C@H]3CCCN4CCC[C@@H](CN12)[C@@H]34`, the IC50 turned out to be 6.64 µM in the assay on CNE-2, 7.03 µM in the assay on A549 and 6.82 µM with SMMC-7721.
The corresponding values for `O=C1/C(=C/c2cn(Cc3ccccc3)c3ccccc23)CC[C@@H]2[C@H]3CCCN4CCC[C@@H](CN12)[C@@H]34` are 10.8 µM, 13.9 µM and 11.9 µM.
The corresponding values for `O=C1/C(=C/c2cccn2Cc2ccc(OC(F)(F)F)cc2)CC[C@@H]2[C@H]3CCCN4CCC[C@@H](CN12)[C@@H]34` are 23.9 µM, 47.1 µM and 36.6 µM.
For `COc1ccc(Cn2ccc3c(/C=C4\CC[C@@H]5[C@H]6CCCN7CCC[C@@H](CN5C4=O)[C@@H]67)cccc32)cc1`, in that order: 15.5 µM, 28.4 µM and 28.2 µM.
Regarding `O=C1/C(=C/c2cccn2Cc2ccccc2Cl)CC[C@@H]2[C@H]3CCCN4CCC[C@@H](CN12)[C@@H]34`, the half-maximal inhibitory concentration (IC50) in the assay on CNE-2 was found to be 26.3 µM; in the assay on A549, 26.2 µM; in the assay with SMMC-7721 it was 26 µM.
For the molecule `Cc1cccc(Cn2cc(/C=C3\CC[C@@H]4[C@H]5CCCN6CCC[C@@H](CN4C3=O)[C@@H]56)c3ccccc32)c1`, the IC50 was determined as 7.91 µM with CNE-2, 9.24 µM in the assay on A549 and 8.52 µM in the assay with SMMC-7721.
For `O=C1/C(=C/c2cn(Cc3ccc(OC(F)(F)F)cc3)c3ccc(Br)cc23)CC[C@@H]2[C@H]3CCCN4CCC[C@@H](CN12)[C@@H]34`, in that order: 6.04 µM, 9.04 µM and 11.5 µM.
For `Cc1ccccc1Cn1cccc1/C=C1\CC[C@@H]2[C@H]3CCCN4CCC[C@@H](CN2C1=O)[C@@H]34`, in that order: 28.4 µM, 29.3 µM and 22.4 µM.
For `O=C1/C(=C/c2ccc3c(ccn3Cc3ccc4ccccc4c3)c2)CC[C@@H]2[C@H]3CCCN4CCC[C@@H](CN12)[C@@H]34`, in that order: 14.3 µM, 30.2 µM and 27 µM.
As for `Cc1cccc(Cn2cccc2/C=C2\CC[C@@H]3[C@H]4CCCN5CCC[C@@H](CN3C2=O)[C@@H]45)c1`, the half-maximal inhibitory concentration (IC50) in the assay with CNE-2 was 24.5 µM; in the assay on A549, 44.3 µM; in the assay on SMMC-7721, 30.7 µM.
Turning to `COc1ccc2c(/C=C3\CC[C@@H]4[C@H]5CCCN6CCC[C@@H](CN4C3=O)[C@@H]56)cn(Cc3ccc(Cl)cc3)c2c1`, the IC50 in the assay with CNE-2 amounted to 6.84 µM; in the assay on A549 it was 10.1 µM; in the assay on SMMC-7721, 8.73 µM.
For `O=C1/C(=C/c2cccc3c2ccn3Cc2cccc(Cl)c2)CC[C@@H]2[C@H]3CCCN4CCC[C@@H](CN12)[C@@H]34`, in that order: 6.64 µM, 7.07 µM and 6.83 µM.
For `O=C1CCC[C@@H]2[C@H]3CCCN4CCC[C@@H](CN12)[C@@H]34` [MATRINE], the concentration for half-maximal inhibition (IC50) with CNE-2 was 5280 µM; in the assay with A549, 5720 µM; with SMMC-7721, 6590 µM.
